Laboratory results as given in ChEMBL document CHEMBL2331076, “Pyridone alkaloids from a marine-derived fungus, Stagonosporopsis cucurbitacearum, and their activities against azole-resistant Candida albicans” (2013).
Converted amounts (≈) assume the structure as drawn.

Legend:
Format in all cases: functional
[1] = system: Nakaseomyces glabratus; assay: Antifungal activity against Candida glabrata J 92 by CLSI M27-A2 microdilution method
Outline: (§1)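 Broth microdilution per CLSI M27-A2, run in triplicate. Panel: azole-resistant C. albicans J2-36 (resistant to fluconazole, itraconazole, voriconazole), azole-sensitive C. albicans J1-97, C. glabrata J-92, Cryptococcus neoformans MPU-B. Quality control was run on each testing day with reference strains, including C. albicans ATCC 90028.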

[2] = system: Candida albicans; assay: Antifungal activity against azole-sensitive Candida albicans J1-97 by CLSI M27-A2 microdilution method; outline: as §1
[3] = system: Candida albicans; assay: Antifungal activity against azole-resistant Candida albicans J2-36 by CLSI M27-A2 microdilution method
[4] = system: Cryptococcus neoformans; assay: Antifungal activity against Cryptococcus neoformans MPU-B by CLSI M27-A2 microdilution method; outline: as §1

SMILES	MIC [1] [µg/mL]	MIC [2] [µg/mL]	MIC [3] [µg/mL]	MIC [4] [µg/mL]
C[C@@H]1CC[C@H]2[C@H](C(=O)c3c(O)c([C@]4(O)CCC(=O)[C@@H]5O[C@@H]54)cn(O)c3=O)[C@H](C)C=C[C@@H]2C1 [DIDYMELLAMIDE A]	3.1 (≈ 6.99 µM)	3.1 (≈ 6.99 µM)	3.1 (≈ 6.99 µM)	1.6 (≈ 3.61 µM)
C[C@@H]1CC[C@H]2[C@H](C(=O)c3c(O)c(C4(O)CCC(=O)CC4O)c[nH]c3=O)[C@H](C)C=C[C@@H]2C1 (stereo partly specified) [DIDYMELLAMIDE D]	> 25	> 25	> 25	> 25
C[C@@H]1CC[C@H]2[C@H](C(=O)c3c(O)c(C4(O)C=CC(=O)CC4)c[nH]c3=O)[C@H](C)C=C[C@@H]2C1 (stereo partly specified) [DIDYMELLAMIDE C]	> 25	> 25	> 25	> 25
C[C@@H]1CC[C@H]2[C@H](C(=O)c3c(O)c(-c4ccc(O)cc4)c[nH]c3=O)[C@H](C)C=C[C@@H]2C1 [DIDYMELLAMIDE B]	> 25	> 25	> 25	6.3 (≈ 16 µM)
